Calls of active or inactive are those of the source.
Columns and labels:
[1] = system: Escherichia coli; assay: Potentiation of tobramycin-induced antibiotic activity against Escherichia coli ATCC 25922 assessed as MIC fold reduction at 8 ug/ml after 18 hrs by microbroth dilution method; assay type: functional; settings: dose 8 µg/ml
[2] = system: Escherichia coli; assay: Potentiation of ceftazidime-induced antibiotic activity against Escherichia coli ATCC 25922 assessed as MIC fold reduction at 8 ug/ml after 18 hrs by microbroth dilution method; assay type: functional; settings: dose 8 µg/ml
Method in brief: (§1)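 Adjuvant held at a fixed 8 μg/mL while the antibiotic was 2-fold serially diluted in Mueller-Hinton broth (MHB), per CLSI microbroth dilution. Overnight cultures were adjusted in saline to 0.5 McFarland, then diluted 1:50 in MHB to about 5 × 10^5 CFU/mL final, and incubated 18 h at 37 °C. MIC was the lowest concentration with no visible turbidity, confirmed at 590 nm. Fold potentiation = MIC alone / MIC with adjuvant.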

[3] = system: Acinetobacter baumannii; assay: Potentiation of doxycycline-induced antibiotic activity against Acinetobacter baumannii ATCC 17978 assessed as MIC fold reduction at 8 ug/ml after 18 hrs by microbroth dilution method; assay type: functional; settings: dose 8 µg/ml; method in brief: as §1
[4] = system: Escherichia coli; assay: Potentiation of erythromycin-induced antibiotic activity against Escherichia coli ATCC 25922 assessed as MIC fold reduction at 8 ug/ml after 18 hrs by microbroth dilution method; assay type: functional; settings: dose 8 µg/ml; method in brief: as §1
[5] = system: Acinetobacter baumannii; assay: Potentiation of novobiocin-induced antibiotic activity against Acinetobacter baumannii ATCC 17978 assessed as MIC fold reduction at 8 ug/ml after 18 hrs by microbroth dilution method; assay type: functional; settings: dose 8 µg/ml
[6] = system: Escherichia coli; assay: Potentiation of pleuromutilin-induced antibiotic activity against Escherichia coli ATCC 25922 assessed as MIC fold reduction at 8 ug/ml after 18 hrs by microbroth dilution method; assay type: functional; settings: dose 8 µg/ml
[7] = system: Staphylococcus aureus; assay: Antibacterial activity against methicillin-resistant Staphylococcus aureus ATCC 33592 assessed as reduction in bacterial growth after 18 hrs by microbroth dilution method; assay type: functional
Method in brief: (§2)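 Broth microdilution per CLSI in Mueller-Hinton broth (MHB). Overnight cultures were adjusted to 0.5 McFarland in saline, diluted 1:50 in MHB, and added at about 5 × 10^5 CFU/mL final to equal volumes of 2-fold serial dilutions of agent. Incubation was 18 h at 37 °C. MIC was the lowest concentration with no visible turbidity, confirmed by absorbance at 590 nm.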

[8] = system: Pseudomonas aeruginosa; assay: Potentiation of ceftazidime-induced antibiotic activity against MDR clinical isolate Pseudomonas aeruginosa PA264 assessed as MIC fold reduction at 8 ug/ml after 18 hrs by microbroth dilution method; assay type: functional, organism-based; settings: dose 8.0 µg/ml; method in brief: as §1
[9] = system: Pseudomonas aeruginosa; assay: Antibacterial activity against MDR clinical isolate Pseudomonas aeruginosa PA260 assessed as reduction in bacterial growth after 18 hrs by microbroth dilution method; assay type: functional
Method in brief: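 CLSI broth microdilution. Overnight cultures were adjusted in saline to 0.5 McFarland, diluted 1:50 in Mueller-Hinton broth (MHB), and inoculated at about 5 × 10^5 CFU/mL. Agents were 2-fold serially diluted in MHB, mixed 1:1 with inoculum, and held at 37 °C for 18 h. MIC was the lowest concentration with no visible turbidity, confirmed at 590 nm.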

[10] = system: Pseudomonas aeruginosa; assay: Antibacterial activity against MDR clinical isolate Pseudomonas aeruginosa PA264 assessed as reduction in bacterial growth after 18 hrs by microbroth dilution method; assay type: functional; method in brief: as §2
[11] = system: Pseudomonas aeruginosa; assay: Antibacterial activity against colistin-resistant clinical isolate Pseudomonas aeruginosa PA101243 assessed as reduction in bacterial growth after 18 hrs by microbroth dilution method; assay type: functional; method in brief: as §2
[12] = system: Pseudomonas aeruginosa; assay: Antibacterial activity against […] Pseudomonas aeruginosa PAO1 assessed as reduction in bacterial growth after 18 hrs in presence of cefiderocol by microbroth dilution method; assay type: functional
Method in brief: (§3)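 Checkerboard in MHB. Cefiderocol was 2-fold serially diluted along one axis and the adjuvant along the other. Inoculum was prepared from 0.5 McFarland saline suspensions diluted 1:50 in MHB, giving about 5 × 10^5 CFU/mL final. Plates ran 18 h at 37 °C, with turbidity confirmed at 590 nm. FIC = combination MIC ÷ MIC alone for each agent, and FIC index = sum of both. Interpretation: ≤0.5 synergy, >0.5–4 additive, >4 antagonism.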

[13] = system: Pseudomonas aeruginosa; assay: Antibacterial activity against MDR clinical isolate Pseudomonas aeruginosa PA262 assessed as reduction in bacterial growth after 18 hrs in presence of cefiderocol by microbroth dilution method; assay type: functional
Method in brief: (§4)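 Checkerboard in MHB (iron-replete, not iron-depleted CAMHB). Cefiderocol was 2-fold serially diluted along one axis and the adjuvant along the other. Inoculum was 0.5 McFarland diluted 1:50, about 5 × 10^5 CFU/mL final. Incubation was 18 h at 37 °C, with turbidity read visually and confirmed at 590 nm. FIC was the MIC in combination over the MIC alone for each agent, and the FIC index was their sum. Cut-offs were ≤0.5 synergy, >0.5–4 additive, >4 antagonism.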

[14] = system: Pseudomonas aeruginosa; assay: Antibacterial activity against MDR clinical isolate Pseudomonas aeruginosa PA109084 assessed as reduction in bacterial growth after 18 hrs in presence of cefiderocol by microbroth dilution method; assay type: functional; method in brief: as §3
[15] = system: Pseudomonas aeruginosa; assay: Antibacterial activity against MDR clinical isolate Pseudomonas aeruginosa PA108590 assessed as potentiation of cefiderocol antibacterial activity by measuring FIC index after 18 hrs by microbroth dilution method; assay type: functional; method in brief: as §4
[16] = system: Acinetobacter baumannii; assay: Antibacterial activity against Acinetobacter baumannii AB92247 assessed as reduction in bacterial growth after 18 hrs by microbroth dilution method; assay type: functional
Method in brief: (§5)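 CLSI microbroth dilution in MHB. Overnight cultures were adjusted to 0.5 McFarland in saline, diluted 1:50, and inoculated at about 5 × 10^5 CFU/mL. Agents were 2-fold serially diluted and incubated 18 h at 37 °C. MIC is the lowest concentration without visible turbidity, confirmed by absorbance at 590 nm. Medium with and without cells served as controls.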

[17] = system: Acinetobacter baumannii; assay: Antibacterial activity against Acinetobacter baumannii LAC-4 assessed as reduction in bacterial growth after 18 hrs in presence of cefiderocol by microbroth dilution method; assay type: functional
Method in brief: (§6)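 Checkerboard in Mueller-Hinton broth: cefiderocol 2-fold diluted on one axis, adjuvant 2-fold on the other. Overnight cultures were adjusted to 0.5 McFarland in saline, diluted 1:50 in MHB, and inoculated at about 5 × 10^5 CFU/mL. Incubation was 18 h at 37 °C. Turbidity was read visually and confirmed at 590 nm. FIC index = FIC of antibiotic + FIC of adjuvant; ≤0.5 synergy, >4 antagonism.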

[18] = system: Acinetobacter baumannii; assay: Antibacterial activity against Acinetobacter baumannii ATCC 17978 assessed as potentiation of cefiderocol antibacterial activity by measuring FIC after 18 hrs by microbroth dilution method; assay type: functional; method in brief: as §6
[19] = system: Acinetobacter baumannii; assay: Antibacterial activity against Acinetobacter baumannii AB92247 assessed as potentiation of cefiderocol antibacterial activity by measuring FIC after 18 hrs by microbroth dilution method; assay type: functional; method in brief: as §6
[20] = system: Acinetobacter baumannii; assay: Antibacterial activity against Acinetobacter baumannii LAC-4 assessed as potentiation of cefiderocol antibacterial activity by measuring FIC after 18 hrs by microbroth dilution method; assay type: functional; method in brief: as §6
[21] = system: Escherichia coli; assay: Antibacterial activity against Escherichia coli 94393 assessed as reduction in bacterial growth after 18 hrs by microbroth dilution method; assay type: functional; method in brief: as §5
[22] = system: Escherichia coli; assay: Antibacterial activity against Escherichia coli 94393 assessed as reduction in bacterial growth after 18 hrs in presence of cefiderocol by microbroth dilution method; assay type: functional; method in brief: as §6
[23] = system: Pseudomonas aeruginosa; assay: Potentiation of antibiotic activity against Pseudomonas aeruginosa PA259 assessed as MIC fold reduction in ID-CAMHB condition at 8 ug/ml after 18 hrs by microbroth dilution method; settings: dose 8.0 µg/ml

NC[C@H]1O[C@H](O[C@H]2[C@H](OCCCCc3cn(-c4ccc(NC(=O)c5cc(Cl)ccc5O)cc4)nn3)[C@@H](O[C@H]3O[C@H](CO)[C@@H](O)[C@H](N)[C@H]3O)[C@H](N)C[C@@H]2N)[C@H](N)C[C@@H]1O was tested, and the “fold change (FC)” value [1] was 4, the “fold change (FC)” value [2] was 4 and the “fold change (FC)” value [3] was 4. For the same molecule, the “fold change (FC)” value [4] was 4, the “fold change (FC)” value [5] was 4 and the “fold change (FC)” value [6] was 4. For the same molecule, the MIC [7] was over 128 µg/mL, the Activity [8] was “Active” and the MIC [9] was over 128 µg/mL. It also gave an MIC [10] of over 128 µg/mL, an MIC [11] of over 128 µg/mL and an MIC [12] of 0.5 µg/mL. For the same molecule, the MIC [13] was 1 µg/mL, the MIC [14] was 0.5 µg/mL and the FIC [15] was 0.016. It also gave an MIC [16] of over 128 µg/mL, an MIC [17] of 0.25 µg/mL and an FIC [18] of 0.25. For the same molecule, the FIC [19] was 0.5, the FIC [20] was 1 and the MIC [21] was over 128 µg/mL. The MIC [22] was 1 µg/mL and the Activity [23] was “Active”.

— ChEMBL document CHEMBL5136969, “A niclosamide-tobramycin hybrid adjuvant potentiates cefiderocol against P. aeruginosa” (2021)
